Laboratory results: ChEMBL document CHEMBL1649124, “Genetic variability among ampC genes from acinetobacter genomic species 3” (Antimicrob Agents Chemother, 2009)
Values after ≈ are worked out from the molar mass of the structure shown. Residues, ends and D or L forms follow the SMILES beside them. *: point of attachment. βNA = c1ccc2cc(N*)ccc2c1

Tests used:
Assay type in all cases: functional
Escherichia coli [1] = assay: Antibacterial activity against Escherichia coli DH5alpha by Etest method
Outline: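 E. coli DH5α host strain, grown at 37°C in LB medium. MICs of β-lactams determined by Etest following the manufacturer's instructions.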

Escherichia coli [2] = assay: Antibacterial activity against Escherichia coli DH5alpha carrying ampC gene of Acinetobacter genomosp. 3 isolate 109 by Etest method
Outline: (§1)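 E. coli DH5α expressing the AG3 isolate ampC gene, PCR-amplified (high-fidelity system, 28 cycles) and cloned into BamHI/HindIII sites of pBGS18 (kanamycin marker) under the CTX-M-14 β-lactamase promoter. Grown at 37°C in LB, with kanamycin 50 µg/ml when needed. β-Lactam MICs determined by Etest per the manufacturer's instructions.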

Acinetobacter pittii [3] = assay: Antibacterial activity against Acinetobacter genomosp. 3 isolate 128 by Etest method
Outline: (§2)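 MICs for AG3 clinical isolates were read by Etest following the manufacturer's instructions. Isolates were stored at –80°C in 10% Brucella glycerol broth before testing.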

Acinetobacter pittii [4] = assay: Antibacterial activity against Acinetobacter genomosp. 3 isolate 14 by Etest method; outline: as §2
Acinetobacter pittii [5] = assay: Antibacterial activity against Acinetobacter genomosp. 3 isolate 109 by Etest method; outline: as §2
Acinetobacter pittii [6] = assay: Antibacterial activity against Acinetobacter genomosp. 3 isolate 69 by Etest method; outline: as §2
Escherichia coli [7] = assay: Antibacterial activity against Escherichia coli DH5alpha carrying ampC gene of Acinetobacter genomosp. 3 isolate 56 by Etest method; outline: as §1
Acinetobacter pittii [8] = assay: Antibacterial activity against Acinetobacter genomosp. 3 isolate 103 by Etest method; outline: as §2
Acinetobacter pittii [9] = assay: Antibacterial activity against Acinetobacter genomosp. 3 isolate 195 by Etest method; outline: as §2
Acinetobacter pittii [10] = assay: Antibacterial activity against Acinetobacter genomosp. 3 isolate 60 by Etest method; outline: as §2
Escherichia coli [11] = assay: Antibacterial activity against Escherichia coli DH5alpha carrying ampC gene of Acinetobacter genomosp. 3 isolate 20 by Etest method; outline: as §1
Acinetobacter pittii [12] = assay: Antibacterial activity against Acinetobacter genomosp. 3 isolate 52 by Etest method; outline: as §2
Acinetobacter pittii [13] = assay: Antibacterial activity against Acinetobacter genomosp. 3 isolate 20 by Etest method; outline: as §2
Acinetobacter pittii [14] = assay: Antibacterial activity against Acinetobacter genomosp. 3 isolate 90 by Etest method; outline: as §2
Escherichia coli [15] = assay: Antibacterial activity against Escherichia coli DH5alpha carrying ampC gene of Acinetobacter genomosp. 3 isolate 195 by Etest method; outline: as §1
Acinetobacter pittii [16] = assay: Antibacterial activity against Acinetobacter genomosp. 3 isolate 21 by Etest method; outline: as §2
Acinetobacter pittii [17] = assay: Antibacterial activity against Acinetobacter genomosp. 3 isolate 67 by Etest method; outline: as §2
Escherichia coli [18] = assay: Antibacterial activity against Escherichia coli DH5alpha carrying ampC gene of Acinetobacter genomosp. 3 isolate 14 by Etest method; outline: as §1
Escherichia coli [19] = assay: Antibacterial activity against Escherichia coli DH5alpha carrying ampC gene of Acinetobacter genomosp. 3 isolate 103 by Etest method; outline: as §1
Acinetobacter pittii [20] = assay: Antibacterial activity against Acinetobacter genomosp. 3 isolate 243 by Etest method; outline: as §2
Escherichia coli [21] = assay: Antibacterial activity against Escherichia coli DH5alpha carrying ampC gene of Acinetobacter genomosp. 3 isolate 69 by Etest method; outline: as §1
Acinetobacter pittii [22] = assay: Antibacterial activity against Acinetobacter genomosp. 3 isolate 56 by Etest method; outline: as §2
Acinetobacter pittii [23] = assay: Antibacterial activity against Acinetobacter genomosp. 3 isolate 65 by Etest method; outline: as §2
Escherichia coli [24] = assay: Antibacterial activity against Escherichia coli DH5alpha carrying ampC gene of Acinetobacter genomosp. 3 isolate 65 by Etest method; outline: as §1

Row | SMILES | MIC (Escherichia coli [1]) | MIC (Escherichia coli [2]) | MIC (Acinetobacter pittii [3]) | MIC (Acinetobacter pittii [4]) | MIC (Acinetobacter pittii [5]) | MIC (Acinetobacter pittii [6]) | MIC (Escherichia coli [7]) | MIC (Acinetobacter pittii [8]) | MIC (Acinetobacter pittii [9]) | MIC (Acinetobacter pittii [10]) | MIC (Escherichia coli [11]) | MIC (Acinetobacter pittii [12]) | MIC (Acinetobacter pittii [13]) | MIC (Acinetobacter pittii [14]) | MIC (Acinetobacter pittii [16]) | MIC (Acinetobacter pittii [17]) | MIC (Escherichia coli [18]) | MIC (Acinetobacter pittii [20]) | MIC (Acinetobacter pittii [22]) | MIC (Acinetobacter pittii [23]) | further results
1 | CO/N=C(\C(=O)N[C@@H]1C(=O)N2C(C(=O)O)=C(COC(N)=O)CS[C@H]12)c1ccco1 [CEFUROXIME] | 1.5 µg/mL (≈ 3.53 µM) | 32 µg/mL (≈ 75.4 µM) | 32 µg/mL | 32 µg/mL | 32 µg/mL | 32 µg/mL | 48 µg/mL (≈ 113 µM) | 48 µg/mL | 64 µg/mL | 64 µg/mL | 96 µg/mL (≈ 226 µM) | 32 µg/mL | 48 µg/mL | 16 µg/mL | 48 µg/mL | 48 µg/mL | 64 µg/mL (≈ 151 µM) | 32 µg/mL | 16 µg/mL | 24 µg/mL | MIC (Escherichia coli [15]): 48 µg/mL (≈ 113 µM); MIC (Escherichia coli [19]): 64 µg/mL (≈ 151 µM); MIC (Escherichia coli [21]): 32 µg/mL (≈ 75.4 µM); MIC (Escherichia coli [24]): 4 µg/mL (≈ 9.43 µM)
2 | CC1(C)S[C@@H]2[C@H](NC(=O)[C@H](N)c3ccccc3)C(=O)N2[C@H]1C(=O)O [AMPICILLIN] | 3 µg/mL (≈ 8.59 µM) | 64 µg/mL (≈ 183 µM) | – | – | – | – | 96 µg/mL (≈ 275 µM) | > 256 µg/mL | – | – | 96 µg/mL (≈ 275 µM) | – | > 256 µg/mL | – | – | – | 128 µg/mL (≈ 366 µM) | – | – | – | MIC (Escherichia coli [15]): 96 µg/mL (≈ 275 µM); MIC (Escherichia coli [19]): 128 µg/mL (≈ 366 µM); MIC (Escherichia coli [21]): 96 µg/mL (≈ 275 µM); MIC (Escherichia coli [24]): 32 µg/mL (≈ 91.6 µM)
3 | CO/N=C(\C(=O)N[C@@H]1C(=O)N2C(C(=O)[O-])=C(C[N+]3(C)CCCC3)CS[C@H]12)c1csc(N)n1 | 0.016 µg/mL (≈ 0.0333 µM) | 0.023 µg/mL (≈ 0.0479 µM) | 2 µg/mL | 3 µg/mL | 2 µg/mL | 3 µg/mL | 0.023 µg/mL (≈ 0.0479 µM) | 3 µg/mL | 6 µg/mL | 4 µg/mL | 0.19 µg/mL (≈ 0.395 µM) | 2 µg/mL | 4 µg/mL | 16 µg/mL | 12 µg/mL | 4 µg/mL | 0.023 µg/mL (≈ 0.0479 µM) | 3 µg/mL | 2 µg/mL | 3 µg/mL | MIC (Escherichia coli [15]): 0.032 µg/mL (≈ 0.0666 µM); MIC (Escherichia coli [19]): 0.032 µg/mL (≈ 0.0666 µM); MIC (Escherichia coli [21]): 0.023 µg/mL (≈ 0.0479 µM); MIC (Escherichia coli [24]): 0.032 µg/mL (≈ 0.0666 µM)
4 | Cc1onc(-c2ccccc2Cl)c1C(=O)N[C@@H]1C(=O)N2[C@@H]1SC(C)(C)[C@@H]2C(=O)O [CLOXACILLIN] | – | – | 2050 µg/mL | 2050 µg/mL | 2050 µg/mL | > 2050 µg/mL | – | 1020 µg/mL | 1020 µg/mL | 1020 µg/mL | – | 1020 µg/mL | 1020 µg/mL | 512 µg/mL | 512 µg/mL | 1880 µg/mL | – | 2050 µg/mL | 512 µg/mL | 1020 µg/mL | –
5 | C[C@@H](O)[C@H]1C(=O)N2C(C(=O)O)=C(SCCNC=N)C[C@H]12 [IMIPENEM ANHYDROUS] | 0.125 µg/mL (≈ 0.418 µM) | 0.12 µg/mL (≈ 0.401 µM) | 0.12 µg/mL | 0.25 µg/mL | 0.19 µg/mL | 0.25 µg/mL | 0.19 µg/mL (≈ 0.635 µM) | 0.75 µg/mL | 0.19 µg/mL | 0.25 µg/mL | 0.023 µg/mL (≈ 0.0768 µM) | 0.25 µg/mL | 1 µg/mL | 0.38 µg/mL | 0.38 µg/mL | 0.19 µg/mL | 0.125 µg/mL (≈ 0.418 µM) | 0.19 µg/mL | 0.19 µg/mL | 0.19 µg/mL | MIC (Escherichia coli [19]): 0.125 µg/mL (≈ 0.418 µM); MIC (Escherichia coli [21]): 0.19 µg/mL (≈ 0.635 µM); MIC (Escherichia coli [24]): 0.19 µg/mL (≈ 0.635 µM)
6 | N#CC(C#N)=NNc1cccc(Cl)c1 [CARBONYL CYANIDE M-CHLOROPHENYLHYDRAZONE] | – | – | > 400 µM | 400 µM | > 400 µM | > 400 µM | – | > 400 µM | > 400 µM | > 400 µM | – | > 400 µM | 400 µM | > 400 µM | > 400 µM | > 400 µM | – | 400 µM | > 400 µM | > 400 µM | –
7 | Cl.Cl.N=C(N)NCCC[C@H](NC(=O)[C@@H](N)Cc1ccccc1)C(=O)Nc1ccc2ccccc2c1 (H-Phe-Arg-βNA) | – | – | 400 µg/mL | > 400 µg/mL | 400 µg/mL | 400 µg/mL | – | 400 µg/mL | 400 µg/mL | 400 µg/mL | – | 400 µg/mL | > 400 µg/mL | > 400 µg/mL | > 400 µg/mL | 400 µg/mL | – | > 400 µg/mL | > 400 µg/mL | > 400 µg/mL | –
